Measurements pooled from the literature.
Compare with care: the assays were run in different laboratories.
Target: Angiopoietin-1 receptor (TEK, Homo sapiens, UniProt Q02763)

Structure (SMILES) | test | setting | measurement | result
C=CC(=O)N1CCC([C@@H]2CCNc3c(C(N)=O)c(-c4ccc(Oc5ccccc5)cc4)nn32)CC1 | cell-free assay | 1 µM | inhibition | 0%
C#Cc1cnc(Nc2ccnc(CO)c2)nc1Nc1ccccc1S(C)(=O)=NC#N (centres unmarked) | cell-free assay | 1 µM | remaining signal | 46%
C[C@H]1CC[C@H](n2c3cnccc3c3cnc(Nc4ccc5c(n4)CCN(C(=O)CO)C5)nc32)CC1 | cell-free assay, competition with immobilised ligand | 1 µM | remaining binding | 92%
CC#CC(=O)N1CCC[C@H]1c1nc(-c2ccc(C(=O)Nc3ccccn3)cc2)c2c(N)nccn12 | enzyme activity, inhibitor | 1 µM | inhibition | 0%
COc1ccc2oc(-c3ccc4nc(N)oc4c3)c/c(=N\c3ccccc3NC(=O)CCN)c2c1 | cell-free assay | 1 µM | remaining signal | 87%
N#Cc1ccc(NC(=O)Nc2ccccc2)cc1 | cell-free assay, competition with immobilised ligand | 25 µM | remaining binding | 98%
CCCCC(=O)Nc1ccc(-c2ccc3ncn(CCC)c(=O)c3c2)cn1 | binding, competition with immobilised ligand | 0.5 µM | remaining binding | 94%
COc1ccc2[nH]c3c4[nH]c5ccc(OC)cc5c4c4c(c3c2c1)C(=O)NC4=O | binding, competition with immobilised ligand | 1 µM | remaining binding | 100%
